Columns and labels:
[1] = test system: Rattus norvegicus; assay: Hypolipidemic activity in Wistar rat assessed as reduction in plasma cholesterol level at 524 umol/kg/day administered through diet for 4 days; type: functional; conditions: 96 h
In short: (§1)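 Young male Wistar rats, 170-190 g initial weight, groups of six, given compound mixed thoroughly into Purina Lab Chow ad libitum for 4 or 10 days as stated. Daily dose calculated from food consumption and body weight. Bled by cardiac puncture at end of treatment; plasma cholesterol measured by automated procedure. Expressed as percent reduction versus simultaneous untreated control group; Student's t test.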

[2] = test system: Rattus norvegicus; assay: Hypolipidemic activity in Wistar rat assessed as reduction in plasma triglyceride level at 524 umol/kg/day administered through diet for 4 days; type: functional; conditions: 96 h
[3] = test system: Rattus norvegicus; assay: Increase in liver weight in Wistar rat at 524 umol/kg/day administered through diet for 4 days; type: ADME, organism-based; conditions: in vivo, po, 96 h
[4] = test system: Rattus norvegicus; assay: Hypolipidemic activity in Wistar rat assessed as reduction in plasma triglyceride level at 402 umol/kg/day administered through diet for 10 days; type: functional; conditions: 240 h
[5] = test system: Rattus norvegicus; assay: Hypolipidemic activity in Wistar rat assessed as reduction in plasma triglyceride level at 179 umol/kg/day administered through diet for 10 days; type: functional; conditions: 240 h
In short: (§2)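 Young male Wistar rats (initial weight 170-190 g), groups of six, fed compound mixed into Purina Lab Chow ad libitum for 4 or 10 days; daily dose calculated from food consumption and body weight. Bled by cardiac puncture; plasma cholesterol and triglycerides by automated procedures; percent reduction versus simultaneous untreated controls, Student's t test.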

[6] = test system: Rattus norvegicus; assay: Hypolipidemic activity in Wistar rat assessed as reduction in plasma triglyceride level at 85 umol/kg/day administered through diet for 10 days; type: functional; conditions: 240 h
[7] = test system: Rattus norvegicus; assay: Hypolipidemic activity in Wistar rat assessed as reduction in plasma cholesterol level at 402 umol/kg/day administered through diet for 10 days; type: functional; conditions: 240 h
In short: (§3)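 Young male Wistar rats, 170-190 g at start, in groups of six, given compound mixed into Purina Lab Chow ad libitum for 4 or 10 days as stated. Daily dose was calculated from food consumption and body weight. Plasma was taken by cardiac puncture at the end and cholesterol measured by automated procedure. Results are % reduction versus a concurrent untreated control group, with Student's t test.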

[8] = test system: Rattus norvegicus; assay: Hypolipidemic activity in Wistar rat assessed as reduction in plasma cholesterol level at 179 umol/kg/day administered through diet for 10 days; type: functional; conditions: 240 h; in short: as §3
[9] = test system: Rattus norvegicus; assay: Hypolipidemic activity in Wistar rat assessed as reduction in plasma cholesterol level at 85 umol/kg/day administered through diet for 10 days; type: functional; conditions: 240 h; in short: as §2
[10] = test system: Rattus norvegicus; assay: Increase in liver weight in Wistar rat at 402 umol/kg/day administered through diet for 10 days; type: ADME, organism-based; conditions: in vivo, po, 240 h
[11] = test system: Rattus norvegicus; assay: Increase in liver weight in Wistar rat at 179 umol/kg/day administered through diet for 10 days; type: ADME, organism-based; conditions: in vivo, po, 240 h
[12] = test system: Rattus norvegicus; assay: Increase in liver weight in Wistar rat at 85 umol/kg/day administered through diet for 10 days; type: ADME, organism-based; conditions: in vivo, po, 240 h
[13] = test system: Rattus norvegicus; assay: Increase in cholesterol level in Wistar rat liver at 402 umol/kg/day administered through diet for 10 days; type: ADME, organism-based; conditions: in vivo, po, 240 h
[14] = test system: Rattus norvegicus; assay: Increase in cholesterol level in Wistar rat liver at 179 umol/kg/day administered through diet for 10 days; type: ADME, organism-based; conditions: in vivo, po, 240 h
In short: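 Male Wistar rats (170-190 g), six per group, given compound by admixture to lab chow ad libitum for 4 or 10 days, dose derived from food intake. Liver cholesterol determined by automated procedure, expressed as mg/g wet tissue, compared with an untreated control group by Student's t test.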

[15] = test system: Rattus norvegicus; assay: Increase in cholesterol level in Wistar rat liver at 85 umol/kg/day administered through diet for 10 days; type: ADME, organism-based; conditions: in vivo, po, 240 h
[16] = test system: Rattus norvegicus; assay: Increase in liver weight in Wistar rat at 428 umol/kg/day administered through diet for 4 days; type: ADME, organism-based; conditions: in vivo, po, 96 h
[17] = test system: Rattus norvegicus; assay: Hypolipidemic activity in Wistar rat assessed as reduction in plasma cholesterol level at 417 umol/kg/day administered through diet for 4 days; type: functional; conditions: 96 h; in short: as §1
[18] = test system: Rattus norvegicus; assay: Hypolipidemic activity in Wistar rat assessed as reduction in plasma triglyceride level at 417 umol/kg/day administered through diet for 4 days; type: functional; conditions: 96 h
[19] = test system: Rattus norvegicus; assay: Increase in liver weight in Wistar rat at 417 umol/kg/day administered through diet for 4 days; type: ADME, organism-based; conditions: in vivo, po, 96 h
[20] = test system: Rattus norvegicus; assay: Hypolipidemic activity in Wistar rat assessed as reduction in plasma triglyceride level at 406 umol/kg/day administered through diet for 10 days; type: functional; conditions: 240 h
[21] = test system: Rattus norvegicus; assay: Hypolipidemic activity in Wistar rat assessed as reduction in plasma triglyceride level at 400 umol/kg/day administered through diet for 4 days; type: functional; conditions: 96 h
[22] = test system: Rattus norvegicus; assay: Hypolipidemic activity in Wistar rat assessed as reduction in plasma cholesterol level at 406 umol/kg/day administered through diet for 10 days; type: functional; conditions: 240 h; in short: as §3
[23] = test system: Rattus norvegicus; assay: Hypolipidemic activity in Wistar rat assessed as reduction in plasma cholesterol level at 400 umol/kg/day administered through diet for 4 days; type: functional; conditions: 96 h; in short: as §3
[24] = test system: Rattus norvegicus; assay: Increase in liver weight in Wistar rat at 406 umol/kg/day administered through diet for 10 days; type: ADME, organism-based; conditions: in vivo, po, 240 h
[25] = test system: Rattus norvegicus; assay: Increase in liver weight in Wistar rat at 400 umol/kg/day administered through diet for 4 days; type: ADME, organism-based; conditions: in vivo, po, 96 h
[26] = test system: Rattus norvegicus; assay: Increase in cholesterol level in Wistar rat liver at 406 umol/kg/day administered through diet for 10 days; type: ADME, organism-based; conditions: in vivo, po, 240 h
[27] = test system: Rattus norvegicus; assay: Increase in cholesterol level in Wistar rat liver at 400 umol/kg/day administered through diet for 4 days; type: ADME, organism-based; conditions: in vivo, po, 96 h
[28] = test system: Rattus norvegicus; assay: Hypolipidemic activity in Wistar rat assessed as reduction in plasma cholesterol level at 369 umol/kg/day administered through diet for 4 days; type: functional; conditions: 96 h; in short: as §3
[29] = test system: Rattus norvegicus; assay: Hypolipidemic activity in Wistar rat assessed as reduction in plasma triglyceride level at 369 umol/kg/day administered through diet for 4 days; type: functional; conditions: 96 h
In short: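 Young male Wistar rats, 170-190 g at start, six per group, given compound mixed into Purina Lab Chow, fed ad libitum for 4 or 10 days. Daily dose calculated from food consumption and body weight. Rats bled by cardiac puncture at end of treatment. Plasma triglycerides determined by automated procedure. Expressed as percent reduction versus a concurrent untreated control group, Student's t test.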

[30] = test system: Rattus norvegicus; assay: Increase in liver weight in Wistar rat at 369 umol/kg/day administered through diet for 4 days; type: ADME, organism-based; conditions: in vivo, po, 96 h
[31] = test system: Rattus norvegicus; assay: Hypolipidemic activity in Wistar rat assessed as reduction in plasma triglyceride level at 311 umol/kg/day administered through diet for 10 days; type: functional; conditions: 240 h
In short: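 Young male Wistar rats, 170-190 g initial weight, six per group, fed drug mixed thoroughly into Purina Lab Chow ad libitum for the stated days; daily dose calculated from food consumption and body weight. Bled by cardiac puncture at end; plasma cholesterol and triglycerides by automated procedures, expressed as percent reduction versus simultaneous untreated controls; Student's t test.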

[32] = test system: Rattus norvegicus; assay: Hypolipidemic activity in Wistar rat assessed as reduction in plasma cholesterol level at 311 umol/kg/day administered through diet for 10 days; type: functional; conditions: 240 h; in short: as §3
[33] = test system: Rattus norvegicus; assay: Increase in liver weight in Wistar rat at 311 umol/kg/day administered through diet for 10 days; type: ADME, organism-based; conditions: in vivo, po, 240 h
[34] = test system: Rattus norvegicus; assay: Increase in cholesterol level in Wistar rat liver at 311 umol/kg/day administered through diet for 10 days; type: ADME, organism-based; conditions: in vivo, po, 240 h
[35] = test system: Rattus norvegicus; assay: Hypolipidemic activity in Wistar rat assessed as reduction in plasma cholesterol level at 423 umol/kg/day administered through diet for 4 days; type: functional; conditions: 96 h; in short: as §1
[36] = test system: Rattus norvegicus; assay: Hypolipidemic activity in Wistar rat assessed as reduction in plasma triglyceride level at 423 umol/kg/day administered through diet for 4 days; type: functional; conditions: 96 h
[37] = test system: Rattus norvegicus; assay: Increase in liver weight in Wistar rat at 423 umol/kg/day administered through diet for 4 days; type: ADME, organism-based; conditions: in vivo, po, 96 h

CCCCCCCCCCCCCCOc1ccco1
inhibition in vivo at 524 µmol/kg [1]: 0% | inhibition in vivo at 524 µmol/kg [2]: 0% | Activity [3]: 1%

CCCCCCCCCCCCCCOc1ccc(C(=O)CC(=O)OC)cc1
inhibition in vivo at 402 µmol/kg [4]: 75% | inhibition in vivo at 179 µmol/kg [5]: 54% | inhibition in vivo at 85 µmol/kg [6]: 44% | inhibition in vivo at 402 µmol/kg [7]: 40% | inhibition in vivo at 179 µmol/kg [8]: 27% | inhibition in vivo at 85 µmol/kg [9]: 9% | Activity [10]: 7% | Activity [11]: 3% | Activity [12]: 0% | Activity [13]: 9% | Activity [14]: 4% | Activity [15]: 0%

CCCCCCCCCCCCCCSc1ccc(C(=O)O)cc1
Activity [16]: 6%

CCCCCCCCCCCCCCOc1ccc(C(=O)OC)c(OC)c1
inhibition in vivo at 417 µmol/kg [17]: 7% | inhibition in vivo at 417 µmol/kg [18]: 0% | Activity [19]: 0%

CCCCCCCCCCCCOc1ccc(C(=O)CC(=O)OC)cc1
inhibition in vivo at 406 µmol/kg [20]: 71% | inhibition in vivo at 400 µmol/kg [21]: 84% | inhibition in vivo at 406 µmol/kg [22]: 27% | inhibition in vivo at 400 µmol/kg [23]: 35% | Activity [24]: 34% | Activity [25]: 22% | Activity [26]: 24% | Activity [27]: 32%

CCCCCCCCCCCCCCOc1ccc(C(=O)C(Cl)(Cl)Cl)o1
inhibition in vivo at 369 µmol/kg [28]: 9% | inhibition in vivo at 369 µmol/kg [29]: 33% | Activity [30]: 6%

CCCCCCCCCCCCCCCCOc1ccc(C(=O)CC(=O)O)cc1
inhibition in vivo at 311 µmol/kg [31]: 49% | inhibition in vivo at 311 µmol/kg [32]: 29% | Activity [33]: 0% | Activity [34]: 0%

CCCCCCCCCCCCCCOc1ccc(C(=O)OC)cc1C(=O)OC
inhibition in vivo at 423 µmol/kg [35]: 7% | inhibition in vivo at 423 µmol/kg [36]: 10% | Activity [37]: 0%

Source: ChEMBL document CHEMBL3272012, “5-(Tetradecyloxy)-2-furancarboxylic acid and related hypolipidemic fatty acid-like alkyloxyarylcarboxylic acids” (J Med Chem, 1977)
